Measurements taken from ChEMBL document CHEMBL2046340, “Naphthoquinones from Onosma paniculata induce cell-cycle arrest and apoptosis in melanoma Cells” (J Nat Prod, 2012).
Calls of active or inactive are those of the source. The calls are words filed in the database; no cut-off is given here.

Experiments:
CCRF-CEM = assay: Cytotoxicity against human CCRF-CEM cells after 72 hrs by XTT assay; assay type: functional, cell-based
How it was run: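 CCRF-CEM leukaemia cells in RPMI 1640 with 2 mM glutamine and 10% FBS, 37 °C, 5% CO2. Seeded at 10 000 cells/well and exposed for 72 h to at least eight concentrations, freshly diluted from DMSO into medium (vehicle 0.5% DMSO). XTT with electron coupling reagent was read after 4 h. IC50 came from a four-parameter logistic fit over two passages × three wells; six independent experiments.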

MDA-MB-231 = assay: Cytotoxicity against human MDA-MB-231 cells after 72 hrs by XTT assay; assay type: functional, cell-based; conditions: MDA-MB-231, 72 h
How it was run: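 MDA-MB-231 breast cancer cells, RPMI 1640 with 2 mM glutamine and 10% FBS, 37 °C in 5% CO2. Seeded at 5000 cells/well, adhered overnight, then 72 h exposure over at least eight concentrations with 0.5% DMSO vehicle. XTT readout after 1.5 h. Four-parameter logistic IC50 from two passages each in three wells; mean ± SEM of six experiments.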

U-251 = assay: Cytotoxicity against human U251 cells after 72 hrs by XTT assay; assay type: functional, cell-based; conditions: U-251, 72 h
How it was run: (§1)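 U251 glioblastoma and HCT 116 colon cells grown in high-glucose DMEM with 2 mM glutamine and 10% FBS. 5000 cells/well attached overnight, then received at least eight concentrations for 72 h (0.5% DMSO vehicle). XTT read 1.5 h after addition. IC50 by four-parameter logistic fit; two passages × three wells, six independent experiments, mean ± SEM.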

HCT-116 = assay: Cytotoxicity against human HCT116 cells after 72 hrs by XTT assay; assay type: functional, cell-based; conditions: HCT-116, 72 h; how it was run: as §1
[1] = Cytotoxicity against human SBcl2 cells after 72 hrs by XTT assay; assay type: functional, cell-based; conditions: SBcl2, 72 h
How it was run: (§2)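 Melanoma lines (SBcl2, WM35, WM9, WM164) kept in RPMI 1640 with 2 mM glutamine and 2% FBS, 37 °C, 5% CO2. Plated at 5000 cells/well overnight and treated 72 h across at least eight concentrations (freshly diluted from DMSO; vehicle 0.5% DMSO). XTT absorbance read after 1.5 h. IC50 from four-parameter logistic curves; two passages in triplicate, six experiments, mean ± SEM.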

[2] = Cytotoxicity against human WM35 cells after 72 hrs by XTT assay; assay type: functional, cell-based; conditions: WM35, 72 h; how it was run: as §2
[3] = Cytotoxicity against human WM9 cells after 72 hrs by XTT assay; assay type: functional, cell-based; conditions: WM9, 72 h; how it was run: as §2
[4] = Cytotoxicity against human WM164 cells after 72 hrs by XTT assay; assay type: functional, cell-based; conditions: WM164, 72 h; how it was run: as §2
MRC5 [5] = assay: Cytotoxicity against human MRC5 cells after 72 hrs by XTT assay; assay type: cell-based; conditions: MRC5, 72 h
How it was run: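 MRC-5 lung fibroblasts in MEM with 2 mM glutamine and 10% FBS. Seeded at 10 000 cells/well, attached overnight, then treated 72 h with at least eight concentrations (DMSO stock diluted in medium, 0.5% DMSO vehicle). XTT was added and read 1.5 h later. IC50 came from a four-parameter logistic curve; two passages × triplicate wells, six independent experiments, mean ± SEM.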

MRC5 [6] = assay: Selectivity ratio of IC50 for human MRC5 cells to IC50 for human CCRF-CEM cells
How it was run: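 The ratio uses XTT viability IC50s from a 72 h exposure. MRC-5 fibroblasts were grown in MEM and CCRF-CEM cells in RPMI 1640, both with 10% FBS; both were seeded at 10 000 cells/well. XTT was read after 1.5 h (MRC-5) or 4 h (CCRF-CEM). IC50s came from four-parameter logistic fits over at least eight concentrations, six independent experiments.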

SBcl2 [7] = assay: Induction of morphological changes in human SBcl2 cells assessed as less density and round shape phenotype with fewer dendrites of cells at IC50 after 24 to 48 hrs; assay type: functional, cell-based
WM35 = assay: Induction of morphological changes in human WM35 cells assessed as less density and round shape phenotype with fewer dendrites of cells at IC50 after 24 to 48 hrs; assay type: functional, cell-based
WM9 = assay: Induction of morphological changes in human WM9 cells assessed as less density and round shape phenotype with fewer dendrites of cells at IC50 after 24 to 48 hrs; assay type: functional, cell-based
WM164 [8] = assay: Induction of morphological changes in human WM164 cells assessed as less density and round shape phenotype with fewer dendrites of cells at IC50 after 24 to 48 hrs; assay type: functional, cell-based
[9] = Cell cycle arrest in human WM9 cells assessed as accumulation at G2/M phase at IC50 after 12 to 72 hrs using propidium iodide staining by FACS analysis; assay type: functional, cell-based
How it was run: (§3)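 Melanoma lines were kept in RPMI 1640 with 2 mM L-glutamine, 2% FBS and penicillin/streptomycin at 37 °C under 5% CO2. Cells were exposed for 12–72 h, with 0.5% DMSO vehicle controls, then trypsinized. 5 × 10^5 cells were fixed in ice-cold 70% EtOH for 10 min at 4 °C, washed in PBS and stained with PI/RNase A for 15 min at 37 °C. Phases were read by flow cytometry; n = 3 means.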

[10] = Cell cycle arrest in human WM164 cells assessed as accumulation at G2/M phase at IC50 after 12 to 72 hrs using propidium iodide staining by FACS analysis; assay type: functional, cell-based; how it was run: as §3
[11] = Cell cycle arrest in human SBcl2 cells assessed as increase of cells accumulation at S phase at IC50 after 12 to 72 hrs using propidium iodide staining by FACS analysis; assay type: functional, cell-based; how it was run: as §3
[12] = Cell cycle arrest in human WM35 cells assessed as increase of cells accumulation at S phase at IC50 after 12 to 72 hrs using propidium iodide staining by FACS analysis; assay type: functional, cell-based; how it was run: as §3
[13] = Induction of apoptosis in human WM9 cells assessed as accumulation at sub-G1 phase at IC50 after 24 […]
[14] = Induction of apoptosis in human WM35 cells assessed as accumulation at sub-G1 phase at IC50 after 24 […]
SBcl2 [15] = assay: Induction of apoptosis in human SBcl2 cells assessed as accumulation at sub-G1 phase at IC50 after 24 […]
WM164 [16] = assay: Induction of apoptosis in human WM164 cells assessed as increased accumulation at sub-G1 phase at IC50 after 24 […]

For CC(C)=CC[C@@H](OC(=O)CC(C)(C)O)C1=CC(=O)c2c(O)ccc(O)c2C1=O [BETA-HYDROXYISOVALERYLSHIKONIN], the IC50 (CCRF-CEM) was 0.6 µM, the IC50 (MDA-MB-231) was 4.6 µM and the IC50 (U-251) was 23.6 µM. The IC50 (HCT-116) was 4.1 µM, the IC50 [1] was 8.3 µM and the IC50 [2] was 13 µM. The IC50 [3] was 12.7 µM, the IC50 [4] was 30.9 µM and the IC50 (MRC5 [5]) was 3.9 µM. For the same molecule, the “Ratio IC50” value (MRC5 [6]) was 6.
Molecule CC(C)=CC[C@@H](OC(=O)C=C(C)C)C1=CC(=O)c2c(O)ccc(O)c2C1=O [DIMETHYLACRYLSHIKONIN] has an IC50 (CCRF-CEM) of 1.9 µM, an IC50 (MDA-MB-231) of 23.2 µM and an IC50 (U-251) of 30.8 µM. It also gave an IC50 (HCT-116) of 20 µM, an IC50 [1] of 1.1 µM and an IC50 [2] of 2.3 µM. It also gave an IC50 [3] of 2.7 µM, an IC50 [4] of 8.3 µM and an IC50 (MRC5 [5]) of 2.4 µM. The Ratio IC50 (MRC5 [6]) was 1.3, the Activity (SBcl2 [7]) was “Active” and the Activity (WM35) was “Active”. The Activity (WM9) was “Active”, the Activity (WM164 [8]) was “Active” and the Activity [9] was “Active”. For the same molecule, the Activity [10] was “Active”, the Activity [11] was “Active” and the Activity [12] was “Active”. For the same molecule, the Activity [13] was 20%, the Activity [14] was 20% and the Activity (SBcl2 [15]) was 20%. For the same molecule, the Activity (WM164 [16]) was 20%.
For CC(=O)O[C@H](CC=C(C)C)C1=CC(=O)c2c(O)ccc(O)c2C1=O [ACETYLSHIKONIN], the IC50 (CCRF-CEM) was 1 µM, the IC50 (MDA-MB-231) was 11.3 µM and the IC50 (U-251) was 15.9 µM. For the same molecule, the IC50 (HCT-116) was 9 µM, the IC50 [1] was 13 µM and the IC50 [2] was 30.7 µM. For the same molecule, the IC50 [3] was 23.5 µM, the IC50 [4] was 71.5 µM and the IC50 (MRC5 [5]) was 2.6 µM. For the same molecule, the Ratio IC50 (MRC5 [6]) was 2.6.
CC[C@]1(O)C[C@@H]2CN(CCc3c([nH]c4ccccc34)[C@@](C(=O)OC)(c3cc4c(cc3OC)N(C)[C@H]3[C@@](O)(C(=O)OC)[C@H](OC(C)=O)[C@]5(CC)C=CCN6CC[C@]43[C@@H]65)C2)C1 [VINBLASTINE] showed an IC50 (CCRF-CEM) of 0.0094 µM, an IC50 (MDA-MB-231) of 0.031 µM and an IC50 (U-251) of 0.0081 µM. For the same molecule, the IC50 (HCT-116) was 0.0087 µM, the IC50 [1] was 0.011 µM and the IC50 [2] was 0.0035 µM. It also gave an IC50 [3] of 0.015 µM, an IC50 [4] of 0.0042 µM and an IC50 (MRC5 [5]) of 0.024 µM.
